Measurements: ChEMBL document CHEMBL4689842, “EUbOPEN Chemogenomics Library wave 1” (2021)
Values joined by “and” are separate entries in the source; they are usually repeats but may differ in a detail not shown here. Equal values may be shown once.

Tested on: HEK-293T
Experiment: Multiplex assay against HEK293T;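 on Population Tubulin-Different-Phenotype (%): share of the cells with healthy nuclei that show this phenotype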
Assay type: toxicity, cell-based
Details: human
Summary of the method: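 With compound added, live cells were imaged on a CQ1 microscope at 37°C and 5% CO2; staining with Hoechst33342, BioTracker Green Microtubule Cytoskeleton Dye, MitoTracker Red and Annexin V Alexa Fluor 680 had been done at seeding. The CellPathfinder machine-learning gating scheme split cells into Hoechst high-intensity objects or normal cells, normal cells into healthy, pyknosed or fragmented nuclei, and pyknosed cells into mitotic or apoptotic. The tubulin, mitochondrial-mass and membrane-permeability phenotypes are per cents of healthy-nucleus cells.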

[1] = 12 h, 1 µM, compound concentration 1 uM, replicate 1
[2] = 12 h, 1 µM, compound concentration 1 uM, replicate 2
[3] = 12 h, 10 µM, compound concentration 10 uM, replicate 1
[4] = 12 h, 10 µM, compound concentration 10 uM, replicate 2
[5] = 24 h, 1 µM, compound concentration 1 uM, replicate 1
[6] = 24 h, 1 µM, compound concentration 1 uM, replicate 2
[7] = 24 h, 10 µM, compound concentration 10 uM, replicate 1
[8] = 24 h, 10 µM, compound concentration 10 uM, replicate 2
[9] = 48 h, 1 µM, compound concentration 1 uM, replicate 1
[10] = 48 h, 1 µM, compound concentration 1 uM, replicate 2
[11] = 48 h, 10 µM, compound concentration 10 uM, replicate 1
[12] = 48 h, 10 µM, compound concentration 10 uM, replicate 2

O=C(NCCCC1CCCCC1)c1ccc(CNC(=O)c2cnn(-c3ccccc3)c2C(F)(F)F)cc1 [SR-321]
Population Apoptotic (%) [1]: 40% and 29% and 42%
Population Fragmented Nuclei (%) [1]: 15% [middle of 4 runs]
Population Healthy Nuclei (%) [1]: 31% and 37% and 67%
Population Hoechst High Intensity Objects (%) [1]: 14% [middle of 4 runs]
Population Membrane Permeable-Phenotype (%) [1]: 2% and 0% and 3%
Population Mitotic Cells (%) [1]: 59% and 70% and 57%
Population Normal (%) [1]: 85% and 83% and 90% and 88%
Total Cell Count [1]: 312 [middle of 4 runs]
Population Apoptotic (%) [2]: 10% [middle of 4 runs]
Population Fragmented Nuclei (%) [2]: 6% [middle of 4 runs]
Population Healthy Nuclei (%) [2]: 42% [middle of 4 runs]
Population Hoechst High Intensity Objects (%) [2]: 3% and 2% and 5%
Population Membrane Permeable-Phenotype (%) [2]: 10% and 8% and 1%
Population Mitochondria Different-Phenotype (%) [2]: 10% and 19% and 7%
Population Mitotic Cells (%) [2]: 85% and 90% and 89% and 92%
Population Normal (%) [2]: 96% and 97% and 94%
Population Apoptotic (%) [3]: 50% [middle of 4 runs]
Population Fragmented Nuclei (%) [3]: 16% [middle of 4 runs]
Population Hoechst High Intensity Objects (%) [3]: 17% [middle of 4 runs]
Population Membrane Permeable-Phenotype (%) [3]: 6% and 2% and 4%
Population Mitotic Cells (%) [3]: 60% [middle of 4 runs]
Population Normal (%) [3]: 86% and 81% and 82% and 89%
Total Cell Count [3]: 302 [middle of 4 runs]
Population Healthy Nuclei (%) [4]: 38% [middle of 4 runs]
Population Hoechst High Intensity Objects (%) [4]: 4% and 2% and 3%
Population Membrane Permeable-Phenotype (%) [4]: 5% and 3% and 0%
Population Mitotic Cells (%) [4]: 86% [middle of 4 runs]
Population Normal (%) [4]: 95% and 97% and 96%
Population Tubulin-Different-Phenotype (%) [4]: 32% [middle of 4 runs]
Population Fragmented Nuclei (%) [5]: 13% [middle of 4 runs]
Population Healthy Nuclei (%) [5]: 42% and 36% and 81%
Population Hoechst High Intensity Objects (%) [5]: 15% [middle of 4 runs]
Population Membrane Permeable-Phenotype (%) [5]: 2% [middle of 4 runs]
Population Mitotic Cells (%) [5]: 59% and 54% and 58% and 86%
Population Normal (%) [5]: 87% and 83% and 84% and 93%
Total Cell Count [5]: 361 [middle of 4 runs]
Population Healthy Nuclei (%) [6]: 65% [middle of 4 runs]
Population Hoechst High Intensity Objects (%) [6]: 2% and 3%
Population Membrane Permeable-Phenotype (%) [6]: 11% [middle of 4 runs]
Population Mitotic Cells (%) [6]: 82% and 89% and 94%
Population Normal (%) [6]: 97% and 96%
Population Tubulin-Different-Phenotype (%) [6]: 20% [middle of 4 runs]
Population Apoptotic (%) [7]: 57% [middle of 4 runs]
Population Fragmented Nuclei (%) [7]: 16% and 19% and 18%
Population Membrane Permeable-Phenotype (%) [7]: 0% and 4% and 6%
Population Mitotic Cells (%) [7]: 53% [middle of 4 runs]
Population Normal (%) [7]: 81% and 80% and 85% and 93%
Population Tubulin-Different-Phenotype (%) [7]: 59% and 53% and 26%
Population Healthy Nuclei (%) [8]: 55% [middle of 4 runs]
Population Hoechst High Intensity Objects (%) [8]: 3% and 4%
Population Mitotic Cells (%) [8]: 73% and 81% and 95%
Population Normal (%) [8]: 96% and 95%
Population Tubulin-Different-Phenotype (%) [8]: 44% [middle of 4 runs]
Population Apoptotic (%) [9]: 41% and 50% and 34%
Population Fragmented Nuclei (%) [9]: 14% and 21% and 17%
Population Healthy Nuclei (%) [9]: 34% and 40%
Population Hoechst High Intensity Objects (%) [9]: 14% and 20%
Population Membrane Permeable-Phenotype (%) [9]: 4% and 2%
Population Mitochondria Different-Phenotype (%) [9]: 31% and 29%
Population Mitotic Cells (%) [9]: 58% and 49% and 65%
Population Normal (%) [9]: 85% and 79%
Population Pyknosed Nuclei (%) [9]: 50% and 38% and 42%
Population Tubulin-Different-Phenotype (%) [9]: 27% and 29%
Total Cell Count [9]: 401 and 332 and 411
Population Apoptotic (%) [10]: 9% and 8% and 13%
Population Fragmented Nuclei (%) [10]: 6% and 5%
Population Healthy Nuclei (%) [10]: 79% and 76% and 82%
Population Hoechst High Intensity Objects (%) [10]: 3% and 5%
Population Membrane Permeable-Phenotype (%) [10]: 8% and 6%
Population Mitochondria Different-Phenotype (%) [10]: 3% and 7% and 6%
Population Mitotic Cells (%) [10]: 90% and 91% and 86%
Population Normal (%) [10]: 96% and 94%
Population Pyknosed Nuclei (%) [10]: 13% and 17% and 11%
Population Tubulin-Different-Phenotype (%) [10]: 18% and 22% and 15%
Total Cell Count [10]: 377 and 459 and 394
Population Apoptotic (%) [11]: 48% and 63% and 54%
Population Fragmented Nuclei (%) [11]: 23% and 25%
Population Healthy Nuclei (%) [11]: 28% and 27% and 18%
Population Hoechst High Intensity Objects (%) [11]: 19% and 20% and 16%
Population Membrane Permeable-Phenotype (%) [11]: 0% and 1%
Population Mitochondria Different-Phenotype (%) [11]: 73% and 83%
Population Mitotic Cells (%) [11]: 51% and 36% and 45%
Population Normal (%) [11]: 80% and 79% and 83%
Population Pyknosed Nuclei (%) [11]: 47% and 48% and 56%
Population Tubulin-Different-Phenotype (%) [11]: 32% and 59%
Total Cell Count [11]: 274 and 281 and 324
Population Apoptotic (%) [12]: 30% and 26% and 20%
Population Fragmented Nuclei (%) [12]: 6% and 5% and 8%
Population Healthy Nuclei (%) [12]: 78% and 75% and 74%
Population Hoechst High Intensity Objects (%) [12]: 3% and 2%
Population Membrane Permeable-Phenotype (%) [12]: 5% and 2%
Population Mitochondria Different-Phenotype (%) [12]: 27% and 41% and 31%
Population Mitotic Cells (%) [12]: 69% and 73% and 79%
Population Normal (%) [12]: 96% and 97%
Population Pyknosed Nuclei (%) [12]: 15% and 19% and 17%
Population Tubulin-Different-Phenotype (%) [12]: 50% and 52% and 49%
Total Cell Count [12]: 396 and 327 and 349

Cc1nc(-c2cn3c(n2)-c2ccc(-c4cnn(C(C)(C)C(N)=O)c4)cc2OCC3)n(C(C)C)n1 [TASELISIB]
Population Apoptotic (%) [1]: 21%
Population Fragmented Nuclei (%) [1]: 14%
Population Healthy Nuclei (%) [1]: 44%
Population Hoechst High Intensity Objects (%) [1]: 22%
Population Membrane Permeable-Phenotype (%) [1]: 4%
Population Mitochondria Different-Phenotype (%) [1]: 12%
Population Mitotic Cells (%) [1]: 78%
Population Normal (%) [1]: 77%
Population Pyknosed Nuclei (%) [1]: 41%
Population Tubulin-Different-Phenotype (%) [1]: 9%
Total Cell Count [1]: 548
Population Apoptotic (%) [2]: 17%
Population Fragmented Nuclei (%) [2]: 2%
Population Healthy Nuclei (%) [2]: 80%
Population Hoechst High Intensity Objects (%) [2]: 7%
Population Membrane Permeable-Phenotype (%) [2]: 0%
Population Mitochondria Different-Phenotype (%) [2]: 28%
Population Mitotic Cells (%) [2]: 82%
Population Normal (%) [2]: 92%
Population Pyknosed Nuclei (%) [2]: 16%
Population Tubulin-Different-Phenotype (%) [2]: 13%
Total Cell Count [2]: 803
Population Apoptotic (%) [3]: 17%
Population Fragmented Nuclei (%) [3]: 17%
Population Healthy Nuclei (%) [3]: 49%
Population Hoechst High Intensity Objects (%) [3]: 12%
Population Membrane Permeable-Phenotype (%) [3]: 3%
Population Mitochondria Different-Phenotype (%) [3]: 8%
Population Mitotic Cells (%) [3]: 82%
Population Normal (%) [3]: 87%
Population Pyknosed Nuclei (%) [3]: 32%
Population Tubulin-Different-Phenotype (%) [3]: 6%
Total Cell Count [3]: 507
Population Apoptotic (%) [4]: 11%
Population Fragmented Nuclei (%) [4]: 8%
Population Healthy Nuclei (%) [4]: 86%
Population Hoechst High Intensity Objects (%) [4]: 3%
Population Membrane Permeable-Phenotype (%) [4]: 1%
Population Mitochondria Different-Phenotype (%) [4]: 11%
Population Mitotic Cells (%) [4]: 88%
Population Normal (%) [4]: 96%
Population Pyknosed Nuclei (%) [4]: 4%
Population Tubulin-Different-Phenotype (%) [4]: 10%
Total Cell Count [4]: 1692
Population Apoptotic (%) [5]: 24%
Population Fragmented Nuclei (%) [5]: 16%
Population Healthy Nuclei (%) [5]: 53%
Population Hoechst High Intensity Objects (%) [5]: 17%
Population Membrane Permeable-Phenotype (%) [5]: 3%
Population Mitochondria Different-Phenotype (%) [5]: 15%
Population Mitotic Cells (%) [5]: 75%
Population Normal (%) [5]: 82%
Population Pyknosed Nuclei (%) [5]: 30%
Population Tubulin-Different-Phenotype (%) [5]: 18%
Total Cell Count [5]: 507
Population Apoptotic (%) [6]: 20%
Population Fragmented Nuclei (%) [6]: 4%
Population Healthy Nuclei (%) [6]: 84%
Population Hoechst High Intensity Objects (%) [6]: 10%
Population Membrane Permeable-Phenotype (%) [6]: 1%
Population Mitochondria Different-Phenotype (%) [6]: 20%
Population Mitotic Cells (%) [6]: 79%
Population Normal (%) [6]: 89%
Population Pyknosed Nuclei (%) [6]: 11%
Population Tubulin-Different-Phenotype (%) [6]: 39%
Total Cell Count [6]: 810
Population Apoptotic (%) [7]: 27%
Population Fragmented Nuclei (%) [7]: 13%
Population Healthy Nuclei (%) [7]: 66%
Population Hoechst High Intensity Objects (%) [7]: 8%
Population Membrane Permeable-Phenotype (%) [7]: 12%
Population Mitochondria Different-Phenotype (%) [7]: 5%
Population Mitotic Cells (%) [7]: 72%
Population Normal (%) [7]: 91%
Population Pyknosed Nuclei (%) [7]: 19%
Population Tubulin-Different-Phenotype (%) [7]: 11%
Total Cell Count [7]: 535
Population Apoptotic (%) [8]: 3%
Population Fragmented Nuclei (%) [8]: 24%
Population Healthy Nuclei (%) [8]: 73%
Population Hoechst High Intensity Objects (%) [8]: 4%
Population Membrane Permeable-Phenotype (%) [8]: 7%
Population Mitochondria Different-Phenotype (%) [8]: 2%
Population Mitotic Cells (%) [8]: 96%
Population Normal (%) [8]: 95%
Population Pyknosed Nuclei (%) [8]: 1%
Population Tubulin-Different-Phenotype (%) [8]: 12%
Total Cell Count [8]: 2851
